Assay results: publication PMC3755765 (ChemMedChem, 2013)
Values after ≈ are worked out from the molar mass of the structure shown. Values joined by “and” are separate entries in the source; they are usually repeats but may differ in a detail not shown here. Identical values can stand only once. “Also recorded” adds a separate entry of the source. Like-named read-outs stand apart in the source and are kept apart here.

Columns and labels:
in vitro = settings: human, Caco-2
T. gondii = T. gondii mouse infection model; format: in vivo; settings: mice; for Effect on parasite burden compared to triclosan (Xenogen camera images): 10mg/ml; for Effect on parasite growth in vivo: 50mg/kg (results not shown)
TgENR = target: T1, TgENR (Toxoplasma gondii, UniProt Q6UCJ9); test: TgENR enzyme assay; format: biochemical; settings: for inhibition at 1 µM: read-out: Cpd. conc. [1 μM]/% Inh.: percentage of inhibition of TgENR
T1 sequence (Q6UCJ9 28-417): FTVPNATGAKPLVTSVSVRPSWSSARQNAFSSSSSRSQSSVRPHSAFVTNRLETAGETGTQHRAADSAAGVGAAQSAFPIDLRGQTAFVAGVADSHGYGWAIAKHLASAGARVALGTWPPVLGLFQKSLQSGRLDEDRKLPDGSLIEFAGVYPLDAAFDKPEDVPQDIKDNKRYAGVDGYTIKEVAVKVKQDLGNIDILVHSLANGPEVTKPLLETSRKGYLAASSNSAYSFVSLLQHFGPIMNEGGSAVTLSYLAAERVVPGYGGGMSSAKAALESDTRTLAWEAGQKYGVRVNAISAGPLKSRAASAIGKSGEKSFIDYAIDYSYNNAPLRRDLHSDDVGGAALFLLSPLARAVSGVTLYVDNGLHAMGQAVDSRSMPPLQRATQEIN

T. gondii tachyzoites = test: Parasite tissue culture assay: inhibition of T. gondii tachyzoites in HFF; format: cell-based, Toxoplasma gondii; settings: for IC50 / MIC50: Toxoplasma gondii
[1] = tested on: Human Foreskin Fibroblasts (HFF); test: Toxicity for host cells; settings: for Parasite tissue culture assay HFF (HFF toxicity): human foreskin fibroblasts, highest concentration tested 10 μM
[2] = Intrinsic clearance in human liver microsomes; format: in vitro ADME
Toxicity in mice = format: in vivo
[3] = Experimental Caco-2 permeability; settings: human, Caco-2
[4] = Intrinsic clearance in human cryopreserved hepatocytes; format: in vitro ADME; settings: human
[5] = tested on: human cryopreserved hepatocytes; test: as above; format: in vitro ADME
[6] = tested on: P. falciparum strain D6 (CDC/Sierra Leone); test: Malaria SYBR Green I-based fluorescence assay, strain D6; format: cell-based; settings: Plasmodium falciparum, D6, 72 h, read-out: SYBR Green D6 IC50
Procedure, shortened: (§1)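 Late-ring or early-trophozoite parasites at 0.3% starting parasitemia and 2% hematocrit were added to plates predosed with quadruplicate 12-point two-fold dilutions in DMSO (final […]), with mefloquine as reference. Plates were incubated 72 h at 37°C under 5% CO2/5% O2/90% N2, lysed with Tris/EDTA/Triton X/saponin buffer with SYBR Green I (final 10x), kept dark 24 h at RT, and read as RFU. A chloroquine batch control at 2000 ng/ml validated each run.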

[7] = tested on: P. falciparum strain TM91C235 (WRAIR, Thailand, chloroquine resistant); test: Malaria SYBR Green I-based fluorescence assay, strain TM91C235; format: cell-based; settings: Plasmodium falciparum, 72 h, read-out: SYBR Green C235 IC50
Procedure, shortened: as §1

Caco-2 = test: Experimental Caco-2 permeability; settings: experimental, Contract Research Organization
[8] = 72 h, read-out: Parasite tissue culture assay MIC50
[9] = 75 mg/kg, day 5 after infection, 75 mg/kg

| Structure (SMILES) | Effect on parasite burden in vivo (T. gondii; 10 mg/kg) | inhibition at 1 µM (TgENR) | MIC50 (T. gondii tachyzoites; [8]) | Parasite tissue culture assay HFF (HFF toxicity) [1] | IC50 [6] | IC50 [7] | also measured |
| --- | --- | --- | --- | --- | --- | --- | --- |
| CC(C)NCC(O)COc1cccc2ccccc12 (centres unmarked) [propranolol] |  |  |  |  |  |  | Papp (in vitro): 51.1 ×10⁻⁶ cm/s |
| Oc1cc(Cl)ccc1Oc1ccc(Cl)cc1Cl [Triclosan, triclosan, reference compound] | effective; also recorded: demonstrated efficacy | 97% | 3 µM (≈ 0.869 µg/mL) | > 10 µM |  |  | IC50 (T. gondii tachyzoites; [8]): 250 nM |
| Oc1cc(Cl)ccc1Oc1ccc(Cn2ccnn2)cc1Cl [Compound 16c, 5-Chloro-2-[2-chloro-4-[(1H-1,2,3-triazol-1-yl)methyl]phenoxy]phenol] | neither of those analogs reduced the parasite burden; also recorded: no effect | 91% | 0.25 µM (≈ 0.084 µg/mL) | >10 µM |  |  | half-life [2]: > 60 min; Effect on parasite burden compared to triclosan (Xenogen camera images) (T. gondii): reduced effect; Effect on parasite growth in vivo (T. gondii): not evident; Effect on parasite burden in vivo (T. gondii; [9]): protected the mice by decreasing parasite burden; also recorded: effective in reducing parasite burden; Toxicity in mice relative to triclosan (fold less toxic) (Toxicity in mice): 10 fold; IC50 (T. gondii tachyzoites; read-out: IC50 (MIC50) against Toxoplasma gondii tachyzoites): 250 nM; Toxicity to the host cells [1]: without apparent toxicity to the host cells; Papp [3]: 26.3 ×10⁻⁶ cm/s; half-life [4]: 29 min; Compound left unmetabolized ([5]; after 60 min): 20%; Compound remained intact ([5]; after 120 min): 5% |
| CCCCN(CCCC)C(=O)c1ccc(Oc2ccc(Cl)cc2Cl)c(O)c1 [Compound 30b, 4-(2,4-Dichlorophenoxy)-3-hydroxy-N,N-dibutylbenzamide] |  | 44% | > 10 µM | >10 µM | 400 nM and 0.166 µg/mL | 600 nM and 0.247 µg/mL |  |
| Oc1cc(CNc2ccccc2)ccc1Oc1ccc(Cl)cc1Cl [Compound 39a, 2-(2,4-Dichlorophenoxy)-5-[(phenylamino)methyl]phenol] |  | 96% | 10 µM (≈ 3.6 µg/mL) | >10 µM | 4.56 µM and 1.64 µg/mL | > 2 µg/mL | IC50 (TgENR): 130 nM |
| COc1cc2c(c(OC)c1OC)-c1ccc(OC)c(=O)cc1[C@@H](NC(C)=O)CC2 [colchicines, reference compound] |  |  |  |  |  |  | Caco-2 permeability (Caco-2): 0.1 ×10⁻⁶ cm/s |
| Cc1cc(CC(=O)NCc2ccc(Oc3ccc(Cl)cc3O)c(Cl)c2)on1 [Compound 37c, N-[3-Chloro-4-(4-chloro-2-hydroxyphenoxy)benzyl]-2-(3-methyl-1,2-oxazol-5-yl)acetamide] | neither of those analogs reduced the parasite burden; also recorded: no effect | 96% | > 10 µM |  |  |  | Effect on parasite burden compared to triclosan (Xenogen camera images) (T. gondii): reduced effect; Effect on parasite growth in vivo (T. gondii): not evident; Effect on parasite burden in vivo (T. gondii; [9]): protected the mice by decreasing parasite burden; also recorded: effective in reducing parasite burden; Toxicity in mice relative to triclosan (fold less toxic) (Toxicity in mice): 10 fold |
| Oc1cc(CNC2CCCCC2)ccc1Oc1ccc(Cl)cc1Cl [Compound 39b, 5-[(Cyclohexylamino)methyl]-2-(2,4-dichlorophenoxy)phenol] |  | 34% | 4 µM (≈ 1.47 µg/mL) | >10 µM | 30 nM and 0.0119 µg/mL | 80 nM and 0.0276 µg/mL | Activity in the enzyme-based assay (TgENR; purified TgENR): completely inactive; Activity in the parasite-based assay (T. gondii tachyzoites; T. gondii tachyzoites): activity comparable to or better than that of triclosan |
